Data on ten molecules can be found in ChEMBL document CHEMBL2176920, “Structure-based selectivity optimization of piperidine-pteridine derivatives as potent Leishmania pteridine reductase inhibitors” (J Med Chem, 2012).

Data set [1] has as its system Leishmania mexicana. The data set is described as follows: Antiparasitic activity against Leishmania mexicana promastigotes assessed as parasite growth at 50 ug/mL. In kind it is functional. The gist of the method: (§1)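 Promastigotes grown from 10^5 parasites/mL and harvested in exponential phase at 2 × 10^7/mL. For the assay they were plated at 10^6 cells/mL in 96-well format, so cells were leaving exponential phase for stationary phase. Compound was given at 50 μg/mL alone or together with pyrimethamine at 30 μg/mL. Percent growth inhibition was compared between the single agent and the combination.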

The nature of data set [2]: Toxicity against human MRC5 cells assessed as growth inhibition. The conditions noted are these: read-out: ED50 (the source's name). Type of data set: cell-based. The gist of the method: (§2)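 MRC-5 human fibroblasts were grown at 37 °C, 5% CO2, in DMEM with 10% heat-inactivated FBS and extra glutamine. Cells were seeded so that control wells were confluent after 72 h of incubation with compound. Alamar Blue optical density was the read-out. Values are mean ± SD of three independent experiments.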

For data set [3], the target named is T1, Thymidylate synthase (Homo sapiens, UniProt P04818). The data set is described as follows: Inhibition of human TS at 15 uM by spectrophotometric analysis. The gist of the method: (§3)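 Purified human enzymes screened in continuous spectrophotometric assays. DMSO was kept below the level affecting activity: under 5% for hDHFR and under 8% for hTS.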
Target sequence in this assay (P04818 2-313 limits assumed): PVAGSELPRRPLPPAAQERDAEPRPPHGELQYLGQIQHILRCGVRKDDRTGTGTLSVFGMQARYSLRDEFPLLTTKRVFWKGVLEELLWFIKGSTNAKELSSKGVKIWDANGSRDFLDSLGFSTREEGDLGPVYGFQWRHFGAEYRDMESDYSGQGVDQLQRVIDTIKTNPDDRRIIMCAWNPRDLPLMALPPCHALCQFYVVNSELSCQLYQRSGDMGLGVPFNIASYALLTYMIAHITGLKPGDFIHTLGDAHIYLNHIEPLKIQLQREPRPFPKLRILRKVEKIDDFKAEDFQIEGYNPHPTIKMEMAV
A further data set relates to Leishmania major. The data set is described as follows: Antiparasitic activity against Leishmania major promastigotes assessed as parasite growth at 50 ug/mL. Type of data set: functional. The gist of the method: as §1
Data set [4] relates to Leishmania mexicana. Kind of data set: Inhibition of pteridine reductase in Leishmania mexicana promastigote assessed as increase in pyrimethamine-induced growth inhibition by measuring parasite growth at 50 ug/mL. The arrangement: scale not given: the % may be the effect or the level left. An outline of the steps: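 Promastigotes plated at 10^6 cells/mL, leaving exponential and entering stationary phase. Exposed to compound at 50 μg/mL alone or together with pyrimethamine at 30 μg/mL. Percent growth inhibition with compound alone compared with that of each compound plus PYR.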

The subject of data set [5] is Leishmania mexicana. The data set is described as follows: Inhibition of pteridine reductase in Leishmania mexicana promastigote assessed as reduction in cell survival upon H2O2 exposure at ED50 after 48 hrs at 28 degC relative to control. An outline of the steps:
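L. mexicana promastigotes plated at 10^5 cells/mL and pretreated with compound for 48 h at 28 °C. Then diluted to 2 × 10^4 cells/mL and exposed to increasing H2O2 concentrations for 45 min. Surviving motile parasites counted on a Neubauer grid. Compound-treated, non-H2O2 sample taken as 100%; compared against untreated H2O2-exposed series.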

The test system of data set [6] is Leishmania mexicana. The data set is described as follows: Inhibition of pteridine reductase in Leishmania mexicana promastigote assessed as increase in pyrimethamine cytotoxicity by Chou-Talalay method.
A further data set has as its system MRC5. The data set is described as follows: Toxicity against human MRC5 cells assessed as growth inhibition at 50 ug/mL. In kind it is cell-based. An outline of the steps:
as §2

Data set [7] has as its target T1, Thymidylate synthase. Kind of data set: Inhibition of human TS at 50 uM by spectrophotometric analysis. An outline of the steps:
as §3
Target sequence in this assay (P04818 2-313 limits assumed): as above

In data set [8] the target is T2, Dihydrofolate reductase (Homo sapiens) (UniProt P00374).
T2 sequence (whole entry): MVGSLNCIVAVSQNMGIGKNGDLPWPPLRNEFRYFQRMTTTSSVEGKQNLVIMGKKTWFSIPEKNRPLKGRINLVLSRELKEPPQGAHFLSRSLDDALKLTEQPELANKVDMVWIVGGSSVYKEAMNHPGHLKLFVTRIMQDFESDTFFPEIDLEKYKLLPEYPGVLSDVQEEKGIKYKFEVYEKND
The data set is described as follows: Inhibition of human DHFR at 30 uM by spectrophotometric analysis. An outline of the steps: as §3

In data set [9] the target is T3, Pteridine reductase 1 (Leishmania major) (UniProt Q01782).
T3 sequence (whole entry): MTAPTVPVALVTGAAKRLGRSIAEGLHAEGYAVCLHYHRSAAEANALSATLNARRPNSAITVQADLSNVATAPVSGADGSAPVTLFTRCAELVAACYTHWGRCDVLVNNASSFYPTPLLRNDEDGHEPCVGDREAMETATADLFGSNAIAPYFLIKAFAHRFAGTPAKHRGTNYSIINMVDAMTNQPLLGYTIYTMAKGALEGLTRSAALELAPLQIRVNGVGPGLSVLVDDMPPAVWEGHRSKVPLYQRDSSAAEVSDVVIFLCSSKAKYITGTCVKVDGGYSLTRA

Data set [10] has as its target T1, Thymidylate synthase. Kind of data set: Inhibition of human TS at 30 uM by spectrophotometric analysis. An outline of the steps: as §3
Target sequence in this assay (P04818 2-313 limits assumed): as the sequence (P04818 2-313 limits assumed) above
A further data set has as its target T4, Dihydrofolate reductase (Homo sapiens, UniProt P00374).
T4 sequence (P00374 whole entry): T2 sequence (whole entry)
The data set is described as follows: Inhibition of human DHFR by spectrophotometric analysis.

Data set [11] can be described thus: Toxicity against human MRC5 cells assessed as growth inhibition at 100 ug/mL. The settings on record: read-out: GI. Type of data set: cell-based. An outline of the steps:
as §2

The target of data set [12] is T1, Thymidylate synthase. The data set is described as follows: Inhibition of human TS by spectrophotometric analysis.
Target sequence in this assay (P04818 whole entry): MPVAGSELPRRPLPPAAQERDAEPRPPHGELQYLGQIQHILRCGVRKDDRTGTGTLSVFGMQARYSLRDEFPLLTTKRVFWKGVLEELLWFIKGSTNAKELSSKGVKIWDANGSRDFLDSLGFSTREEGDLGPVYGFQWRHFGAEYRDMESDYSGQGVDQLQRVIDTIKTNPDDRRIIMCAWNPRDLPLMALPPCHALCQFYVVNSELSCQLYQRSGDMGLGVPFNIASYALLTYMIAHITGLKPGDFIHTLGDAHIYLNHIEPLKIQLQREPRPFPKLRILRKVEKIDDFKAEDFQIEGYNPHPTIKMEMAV

Each structure is given as a SMILES string. In brackets after ≈: the same amount, converted by molar mass. Activity calls are given as the source filed them. The rule behind the calls is not given here.

`NC(=O)C1CCN(C(=O)c2ccc(NCc3cnc4nc(N)nc(N)c4n3)cc2)CC1`: the results for the Activity in the data set with Leishmania mexicana [1], in the data set with Leishmania major and with Leishmania mexicana [4] were 88.5%, 121.2% and 15.7%, respectively. Further, in data set [2], the GI50 is 51 µg/mL (≈ 121 µM). Moreover, the inhibition entry on Thymidylate synthase [3] was “inactive”.

For the molecule `CCc1nc(N)nc(N)c1-c1ccc(Cl)cc1` [PYRIMETHAMINE], the Activity in the data set on Leishmania mexicana [1] was 102.5%; in the data set with Leishmania major, 68%. For the same molecule, in data set [2], the GI50 stood at 16.2 µg/mL (≈ 65.1 µM).

Consider `COC(=O)C1CCN(C(=O)c2ccc(NCc3cnc4nc(N)nc(N)c4n3)cn2)CC1`, for which the Activity with Leishmania mexicana [1] was 95.6%; with MRC5, “Non-toxic”; in the data set on Leishmania major, 103.4%; with Leishmania mexicana [4] it was 17.6%. For the same molecule, the inhibition entry with Leishmania mexicana [5] is “Active”. For the same molecule, the fractional inhibitory concentration index (FICI) in the data set on Leishmania mexicana [6] came out at 1.51. For the same molecule, the inhibition result (at Thymidylate synthase [7]; in [8]) was “inactive” throughout. In addition, the FICI in [9] was 0.8.

Take `CCc1ccc(NCc2cnc3nc(N)nc(N)c3n2)cc1C(=O)N1CCC(C(=O)OC)CC1`: the inhibition entry at Thymidylate synthase [10] was “inactive”. For the same molecule, affinity on Dihydrofolate reductase was put at a Ki of 4.68 µM.

As for `Nc1nc(N)c2nc(CNc3ccc(C(=O)N4CCC(C(=O)O)CC4)cc3)cnc2n1`, the inhibition entry at Thymidylate synthase [3] is “inactive”.

As to `CCOC(=O)CN(Cc1cnc2nc(N)nc(N)c2n1)c1ccc(C(=O)N2CCC(C(=O)OC)CC2)cc1`, the Activity in the data set on Leishmania mexicana [1] was determined as 102.3%; in the data set on Leishmania major, 100.8%; in the data set on Leishmania mexicana [4] it was 21.9%. The inhibition at 100 ug/mL in [11] came to 28%. In addition, the inhibition result (on Thymidylate synthase [10]; in data set [8]) was “inactive” throughout.

On to `COC(=O)C1CCN(C(=O)c2ccc(N(C)Cc3cnc4nc(N)nc(N)c4n3)cc2)CC1`, for which the inhibition entry at Thymidylate synthase [3] is “inactive”.

As to `COC(=O)C1CCN(C(=O)c2ccc(N(CCO)Cc3cnc4nc(N)nc(N)c4n3)cc2)CC1`, the Activity was 100.1% with Leishmania mexicana [1], “Non-toxic” with MRC5, 122.2% in the data set with Leishmania major and 12.9% in the data set with Leishmania mexicana [4]. Besides, the Ki on Thymidylate synthase [12] (read-out: Ki) is 64 µM.

In the case of `COC(=O)C1CCN(C(=O)c2ccc(NCc3cnc4nc(N)nc(N)c4n3)cc2)CC1`, the Activity in the data set on Leishmania mexicana [1] turned out to be 111.6%; with Leishmania major, 99.6%; in the data set on Leishmania mexicana [4], 24.4%. In addition, the inhibition entry in the data set on Leishmania mexicana [5] was “Active”. Also, the fractional inhibitory concentration index (FICI) in the data set with Leishmania mexicana [6] was 2.05. The GI50 in data set [2] stood at 23.4 µg/mL (≈ 53.6 µM). Also, the Ki entry on Thymidylate synthase [12] is “Not Active”; at Dihydrofolate reductase, 10 µM. Further, the FICI in data set [9] turned out to be 0.75.

Take `CCc1cc(C(=O)N2CCC(C(=O)OC)CC2)ccc1NCc1cnc2nc(N)nc(N)c2n1`: the Activity in the data set with Leishmania mexicana [1] worked out at 90.6%; in the data set on Leishmania major, 104.2%; in the data set with Leishmania mexicana [4], 19.6%. The GI50 in data set [2] is 21.8 µg/mL (≈ 46.9 µM). The inhibition entry (on Thymidylate synthase [10]; in data set [8]) was “inactive” in each case.

What is called Ki is the dissociation constant of the complex between target and ligand, obtained from inhibition or displacement.
